Legend:
TLR4 [1] = assay: Quantitative RT-PCR, LPS-stimulated RAW264.7 cells; type: cell-based, murine; details: TIP3 50 μM 1 h before LPS 100 ng/ml, 3 h; normalized to β-actin
How it was run: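 Total RNA isolated with TRIzol and reverse-transcribed to cDNA. qPCR run with SYBR Green and gene-specific primers (reference genes β-actin and Gapdh). Relative expression calculated by the ΔΔCt method.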

TLR4 [2] = assay: Immunofluorescence confocal microscopy of p-p65, LPS-stimulated RAW264.7 cells; type: cell-based, murine; details: TIP3 50 μM, 1 h before LPS 100 ng/ml
How it was run: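 RAW264.7 cells seeded on coverslips (2 × 10^5/well) and grown overnight. Stained with anti-p-p65 (1:1000, 2 h), then Alexa Fluor 546 secondary for 1 h. Nuclei stained with 5 µM Hoechst 33258. Fluorescence intensity quantified by confocal microscopy.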

TLR3 [3] = assay: Cytokine ELISA, poly; type: cell-based, murine; details: 24 h
How it was run: (§1)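 RAW264.7 cells seeded at 2 × 10^5/well (96-well) or 5 × 10^5/well (24-well), grown overnight, then treated with test compound. Stimulus: poly(I:C), CpG-ODN (15), FSL-1 (16) or R848 (17). Supernatant cytokines read after 24 h by mouse ELISA kits (IFN-β, IL-6, TNF-α). Cells kept at 37 °C, 5% CO2.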

TLR4 [4] = assay: Cytokine ELISA, LPS-stimulated THP-1-derived macrophages; type: cell-based, human
How it was run: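 THP-1 cells grown in RPMI 1640 with 10% FBS and differentiated to macrophages with 80 nM PMA for 24 h. Seeded at 2 × 10^5/well (96-well) or 5 × 10^5/well (24-well) and grown overnight. After 24 h of treatment with test compound and LPS, secreted IL-6 and TNF-α in supernatants were quantified by ELISA.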

TLR4 [5] = assay: Western blot, LPS-stimulated RAW264.7 cells; type: cell-based, murine
How it was run: (§2)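 Total protein extracted with M-PER reagent and quantified by BCA. Membranes incubated with primary antibodies overnight at 4 °C, washed in PBS/0·1% Tween 20, then HRP-conjugated secondary (1:1000) for 2 h. Bands detected by enhanced chemiluminescence, with β-actin as loading reference.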

TLR4 [6] = assay: Cytokine ELISA, LPS-stimulated mBMDMs; type: cell-based, mouse; details: TIP3 1 h, then LPS 24 h
How it was run: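 Bone marrow flushed from femurs and tibiae of 6–7-week-old C57BL/6J mice, then differentiated with M-CSF (25 ng/ml) for 3–4 days. Cells harvested with trypsin-EDTA and replated; experiments run after 24 h. Cells pretreated with test compound for 1 h, then co-treated with LPS for 24 h. Secreted IL-6 and TNF-α measured by mouse ELISA kits.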

TLR2/6 = assay: TNF-α secretion, FSL-1-stimulated RAW264.7 cells; type: cell-based, murine; details: TIP3 at 50 μM
How it was run: as §1

TLR4 [7] = assay: Western blot, LPS-stimulated hPBMCs; type: cell-based, human
How it was run: as §2

[8] = tested on: lupus-prone mice (MRL/lpr); assay: SLE model, MRL/lpr mice; type: in vivo, mouse (MRL/lpr); details: 10 nmol/g i.p. daily, 20 days
TLR4 [9] = assay: Cytokine ELISA, LPS-stimulated hMNCs; type: cell-based, human
How it was run: (§3)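 Commercial human mononuclear cells kept in RPMI 1640 (2·05 mM L-glutamine, 10% FBS, penicillin/streptomycin). Seeded at 2 × 10^5/well and grown overnight. Stimulated with LPS or poly(I:C) alongside test compound. After 24 h, supernatant IL-6 and TNF-α measured by human sandwich ELISA.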

TLR3 [10] = assay: Cytokine ELISA, poly; type: cell-based, human; details: hMNCs, poly(I:C)
How it was run: as §3

TLR3 [11] = assay: Cytokine ELISA, poly; type: cell-based, mouse; details: mBMDMs, poly(I:C)
How it was run: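 Bone marrow flushed from femurs and tibiae of C57BL/6J mice (6–7 weeks). Cultured in DMEM/10% FBS with M-CSF (25 ng/ml) for 3–4 days, detached with trypsin-EDTA, replated, and used 24 h later. Seeded and grown overnight, stimulated with poly(I:C) plus test compound. Secreted IFN-β measured after 24 h by mouse IFN-β ELISA.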

TLR4 [12] = assay: Intracellular NO and ROS; type: cell-based, murine; details: LPS, 50 μM TIP3
How it was run: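 RAW264.7 cells seeded at 1 × 10^6 per 6 cm dish and grown overnight. Stimulated with LPS and treated with test compound. Intracellular NO stained with DAF-FM and ROS with DCF-DA. Cellular fluorescence quantified by flow cytometry.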

TLR9 = assay: TNF-α secretion, CpG-ODN-stimulated RAW264.7 cells; type: cell-based, murine; details: TIP3 at 50 μM
How it was run: as §1

HEK-Blue™ hTLR4 cells = assay: MTT cell viability, HEK-Blue hTLR4 cells; type: cell-based, human; details: n ≥ 3
How it was run: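 MTT colourimetric viability assay. HEK-Blue hTLR4 cells (high-glucose DMEM, 10% FBS, normocin) seeded at 5 × 10^4/well. RAW264.7 cells seeded at 2 × 10^5/well. Both grown overnight before exposure to test compound.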

TLR4 [13] = assay: NO secretion assay, LPS-stimulated RAW264.7 cells; type: cell-based, murine; details: absorbance at 550 nm
How it was run: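 RAW264.7 cells seeded at 2 × 10^5/well in 96-well format and grown overnight. After treatment with test compound and LPS, nitric oxide in the culture medium was quantified with a colourimetric NO detection kit.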

DYDVCVCH [TIP3] was tested, and the “Cxcl-10 mRNA expression” value (TLR4 [1]) was “significantly inhibited the mRNA expression”, the “Ifn-β mRNA expression” value (TLR4 [1]) was “significantly inhibited the mRNA expression” and the “Il-1β mRNA expression” value (TLR4 [1]) was “significantly inhibited the mRNA expression”. For the same sequence, the “Il-6 mRNA expression” value (TLR4 [1]) was “significantly inhibited the mRNA expression”, the “Tnf-α mRNA expression” value (TLR4 [1]) was “significantly inhibited the mRNA expression” and the “LPS-induced p65 phosphorylation (confocal)” value (TLR4 [2]) was “decreased the LPS-induced p65 phosphorylation”. For the same sequence, the “poly(I:C)-induced IFN-α secretion” value (TLR3 [3]) was “also inhibited”, the “poly(I:C)-induced IFN-β secretion” value (TLR3 [3]) was “also inhibited” and the “poly(I:C)-induced IL-6 secretion” value (TLR3 [3]) was “also inhibited”. The “TLR3-mediated TNF-α secretion” value (TLR3 [3]; poly(I:C)) was “significantly diminished the TLR3-mediated TNF-α secretion in a dose-dependent manner”, the IL-6 secretion (TLR4 [4]) was “significant dose-dependent inhibitory effect” and the TNF-α secretion (TLR4 [4]) was “significant dose-dependent inhibitory effect”. The ATF3 expression (TLR4 [5]) was “hindered the LPS-induced expression of activating transcription factor 3 (ATF3)”, the COX2 expression (TLR4 [5]) was “represses the LPS-induced extracellular secretion of NO and the expression of iNOS and COX2 in a dose-dependent manner” and the Iκ-Bα degradation (TLR4 [5]) was “inhibiting Iκ-Bα degradation”. For the same sequence, the iNOS expression (TLR4 [5]) was “represses the LPS-induced extracellular secretion of NO and the expression of iNOS and COX2 in a dose-dependent manner”, the “phosphorylation of ERK” value (TLR4 [5]) was “inhibiting the phosphorylation of c-Jun N-terminal kinase (JNK), p38 MAPK, extracellular signal–regulated kinase (ERK)” and the “phosphorylation of IRF3 (p-IRF3)” value (TLR4 [5]) was “inhibiting Iκ-Bα degradation, and phosphorylation of the p65 subunit of NF-κB, and IRF3”. The “phosphorylation of JNK” value (TLR4 [5]) was “inhibiting the phosphorylation of c-Jun N-terminal kinase (JNK)”, the “phosphorylation of p38” value (TLR4 [5]) was “inhibiting the phosphorylation of c-Jun N-terminal kinase (JNK), p38 MAPK” and the “phosphorylation of p65 subunit of NF-κB (p-p65)” value (TLR4 [5]) was “inhibiting Iκ-Bα degradation, and phosphorylation of the p65 subunit of NF-κB”. The “TLR4-mediated IL-6 secretion” value (TLR4 [6]) was “suppressed the TLR4-mediated secretion of IL-6”, the “TLR4-mediated TNF-α secretion” value (TLR4 [6]) was “suppressed the TLR4-mediated secretion of IL-6 and TNF-α” and the “TNF-α secretion mediated by TLR2/6” value (TLR2/6) was “somewhat weak inhibition”. The “activation of ATF3” value (TLR4 [7]) was “hindered the activation of NF-κB and ATF3”, the “activation of NF-κB” value (TLR4 [7]) was “hindered the activation of NF-κB” and the “phosphorylation of ERK” value (TLR4 [7]) was “inhibited the phosphorylation of MAPKs, including ERK, JNK, and p38”. The “phosphorylation of IRF3” value (TLR4 [7]) was “hindered the activation of NF-κB and ATF3 and the phosphorylation of IRF3”, the “phosphorylation of JNK” value (TLR4 [7]) was “inhibited the phosphorylation of MAPKs, including ERK, JNK, and p38” and the “phosphorylation of p38” value (TLR4 [7]) was “inhibited the phosphorylation of MAPKs, including ERK, JNK, and p38”. For the same sequence, the “complement C4” value [8] was “the levels of complement components C4 and C3 were recovered”, the dsDNA autoantibodies ([8]; ELISA) was “remained low” and the “serum C3 complement” value ([8]; ELISA) was “found to recover”. For the same sequence, the urine albumin ([8]; ELISA) was “reduced by TIP3 treatment”, the “lymphoid expansion and spleen volume” value ([8]; vs vehicle) was “reducing the lymphoid expansion and the spleen volume” and the “TLR4-mediated IL-6 secretion” value (TLR4 [9]) was “significantly inhibited”. For the same sequence, the “TLR4-mediated TNF-α secretion” value (TLR4 [9]) was “significantly inhibited”, the “TLR3-mediated TNF-α secretion” value (TLR3 [10]) was “significantly inhibited” and the “TLR3-mediated IFN-β secretion” value (TLR3 [11]) was “suppressed”. The “intracellular NO” value (TLR4 [12]; DAF-FM) was “significantly inhibited”, the “intracellular ROS” value (TLR4 [12]; DCF-DA) was “significantly inhibited” and the “TNF-α secretion mediated by TLR9” value (TLR9) was “somewhat weak inhibition”. The “cell viability / cytotoxicity” value (HEK-Blue™ hTLR4 cells; 12·5 to 50 μM) was “did not show any significant cytotoxicity”, the “cell viability / cytotoxicity” value (HEK-Blue™ hTLR4 cells; high concentration, 100 μM) was “slight cytotoxicity” and the “LPS-induced extracellular NO secretion” value (TLR4 [13]) was “represses the LPS-induced extracellular secretion of NO”.

From paper PMC6997517 (EBioMedicine, 2020)
